Consider five compounds from ChEMBL document CHEMBL3102836, “Dioxatricyclic and oxabicyclic polyketides from Trichocladium opacum” (J Nat Prod, 2014).

What all share (assay type): functional, cell-based
Test [1] relates to HCT-116. The test is described as follows: Cytotoxicity against human HCT116 cells after 48 hrs by MTS assay. Particulars: HCT-116, 48 h. The essentials:
(§1)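 Triplicate wells seeded at (2−5) × 10^3 cells (by growth rate), attached overnight, then medium replaced with medium carrying serial dilutions from 100 mM DMSO stocks (vehicle wells 0.1% DMSO); cisplatin positive control. 48 h at 37 °C, humidified 5% CO2. MTS added, 90 min at 37 °C in dark, absorbance 490 nm; IC50 reported.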
In general terms: Tetrazolium assays rely on reduction of a dye to a coloured formazan, in cell work by metabolically active cells.

Test [2] concerns SW480. As to the kind of experiment: Cytotoxicity against human SW480 cells after 48 hrs by MTS assay. To be noted: SW480, 48 h. The essentials:
as §1

Test [3] deals with HeLa. The test is described as follows: Cytotoxicity against human HeLa cells after 48 hrs by MTS assay. In short, it runs like this:
as §1

Test [4] has as its system A549. As to the kind of experiment: Cytotoxicity against human A549 cells after 48 hrs by MTS assay. To be noted: A549, 48 h. In short, it runs like this: as §1
Test [5] deals with HeLa. As to the kind of experiment: Cytotoxicity against human HeLa cells at 20 ug/ml after 48 hrs by MTS assay. The essentials:
(§2)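 Single-concentration test at 20 μg/mL. Triplicate wells seeded at (2−5) × 10^3 cells, attached overnight, then medium replaced with compound-containing medium (100 mM DMSO stock; vehicle wells 0.1% DMSO); cisplatin positive control. 48 h exposure at 37 °C, humidified 5% CO2. MTS added, 90 min at 37 °C in dark, read at 490 nm.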

The test system of test [6] is HCT-116. The test is described as follows: Cytotoxicity against human HCT116 cells at 20 ug/ml after 48 hrs by MTS assay. The essentials:
as §2

Test [7] relates to SW480. The test is described as follows: Cytotoxicity against human SW480 cells at 20 ug/ml after 48 hrs by MTS assay. The essentials: as §2
In test [8] the test system is A549. As to the kind of experiment: Cytotoxicity against human A549 cells at 20 ug/ml after 48 hrs by MTS assay. In short, it runs like this: as §2

Each structure is given as a SMILES string. The source made the active and inactive calls. The calls are words filed in the database; no cut-off is given here.

As to `C[C@@H](O)[C@@H](O)[C@]12C(=O)O[C@H](C=C[C@@H]1C)[C@H]2O`, the IC50 (commonly the point on the concentration scale where inhibition reaches its midpoint) in test [1] was determined as 41.7 µM; in test [2] it was 43.6 µM; in test [3] it was 44.3 µM; in test [4] it was 52.3 µM.

With `C[C@@H]1C=C[C@H](O)[C@H]2O[C@@]3(C)OC(=O)[C@@]12[C@H]3O`, the outcome in test [5], in test [6], in test [7] and in test [8] was inactive.

Take `COC(=O)[C@]12[C@H](C)[C@H](C[C@H](O)[C@H]1O)O[C@H]2C(C)=O`: the outcome in test [5], in test [6], in test [7] and in test [8] was inactive.

`C[C@@H]1CC[C@H](O)[C@H]2O[C@@]3(C)OC(=O)[C@@]12[C@H]3O`: in test [5], the outcome was inactive. Further, the IC50 in test [1] was determined as 56.6 µM; in test [2], 51.9 µM; in test [4], 61 µM.

For `C[C@@H]1C=C[C@H](O)[C@H]2O[C@@]3(C)OC(=O)[C@@]12[C@@H]3O`, the result in test [5] was inactive. The values for the IC50 in test [1], in test [2] and in test [4] were 48.8 µM, 54.9 µM and 83.6 µM, respectively.
